molecular target: T1, OR7G2 (Homo sapiens) (UniProt Q8NG99); details: stereoisomer not certain
T1 sequence (whole entry): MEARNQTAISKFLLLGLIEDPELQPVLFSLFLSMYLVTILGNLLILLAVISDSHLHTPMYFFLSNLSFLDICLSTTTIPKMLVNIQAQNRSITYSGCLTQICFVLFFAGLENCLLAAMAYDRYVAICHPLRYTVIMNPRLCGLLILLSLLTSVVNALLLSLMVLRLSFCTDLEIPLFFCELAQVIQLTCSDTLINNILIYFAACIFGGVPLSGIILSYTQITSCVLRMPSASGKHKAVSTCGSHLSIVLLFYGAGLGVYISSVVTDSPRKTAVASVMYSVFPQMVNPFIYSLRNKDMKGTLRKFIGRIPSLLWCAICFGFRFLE
Method in brief: (§1)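 Each receptor–molecule pair is labelled responsive or non-responsive (inactive) according to whether the original authors judged the measured signal statistically different from baseline. The data were taken from the main text and supplementary material of published papers and checked for typos and inconsistencies. Assay methods differed by source, with transient luciferase assays in mammalian cell lines being common.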
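Also: active if original authors judged signal statistically different from baseline.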

Compound | odorant receptor agonist call
CC(CO)CS (stereo not given) | inactive
CCC(S)C(C)CO (stereo not given) | inactive
CCCCCCC=CCCC=O | inactive
CCCCC(S)C(C)CO (stereo not given) | inactive
CCCCCC(=O)C(C)C(C)=O (stereo not given) | inactive
CC(=O)c1c(C)c([N+](=O)[O-])c(C(C)(C)C)c([N+](=O)[O-])c1C | inactive
CCCCCC(S)C(C)CO (stereo not given) | inactive
CC1CCCCCCCCCCCCC(=O)C1 (stereo not given) | inactive

test system: T2, OR7G2; details: stereoisomer not certain
T2 sequence (whole entry): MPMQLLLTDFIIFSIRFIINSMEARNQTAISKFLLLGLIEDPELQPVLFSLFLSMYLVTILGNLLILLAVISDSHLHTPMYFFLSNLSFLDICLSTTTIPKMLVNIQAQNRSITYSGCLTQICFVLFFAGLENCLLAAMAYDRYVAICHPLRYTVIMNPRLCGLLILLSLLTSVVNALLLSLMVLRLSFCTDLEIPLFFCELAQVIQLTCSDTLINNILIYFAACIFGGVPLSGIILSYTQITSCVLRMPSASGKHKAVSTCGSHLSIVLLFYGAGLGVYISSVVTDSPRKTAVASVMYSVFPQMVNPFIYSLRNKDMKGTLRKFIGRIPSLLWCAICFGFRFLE
Method in brief: as §1

Compound | odorant receptor agonist call
CC1=C(O)C(=O)OC1C (stereo not given) | inactive
CCC1OC(=O)C(O)=C1C (stereo not given) | inactive
CCC1OC(C)=C(O)C1=O (stereo not given) | inactive
CCCC(S)CCOC(C)=O (stereo not given) | inactive
CC1=C(O)C(=O)C(C)O1 (stereo not given) | inactive
Cc1cnc(C)c(C)n1 | inactive
CC1=NC(C)C(C)S1 (stereo not given) | inactive

molecular target: T3, OR7G3 (Homo sapiens) (UniProt Q8NG95); details: stereoisomer not certain
T3 sequence (whole entry): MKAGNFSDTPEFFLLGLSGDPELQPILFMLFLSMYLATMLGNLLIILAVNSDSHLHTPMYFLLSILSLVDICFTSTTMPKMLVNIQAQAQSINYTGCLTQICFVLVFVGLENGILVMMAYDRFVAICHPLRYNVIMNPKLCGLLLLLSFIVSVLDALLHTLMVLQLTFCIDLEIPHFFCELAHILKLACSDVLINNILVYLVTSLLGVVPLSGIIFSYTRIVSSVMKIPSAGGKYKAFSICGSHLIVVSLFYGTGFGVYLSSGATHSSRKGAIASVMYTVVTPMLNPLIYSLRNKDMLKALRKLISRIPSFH
Method in brief: as §1

Compound | odorant receptor agonist call
CC(CO)CS (stereo not given) | inactive
CCC(S)C(C)CO (stereo not given) | inactive
CC1=C(O)C(=O)OC1C (stereo not given) | inactive
CCCCCCC=CCCC=O | inactive
CCCCC(S)C(C)CO (stereo not given) | inactive
CCCCCC(=O)C(C)C(C)=O (stereo not given) | inactive
CC(=O)c1c(C)c([N+](=O)[O-])c(C(C)(C)C)c([N+](=O)[O-])c1C | inactive
CCC1OC(=O)C(O)=C1C (stereo not given) | inactive
CCC1OC(C)=C(O)C1=O (stereo not given) | inactive
CCCCCC(S)C(C)CO (stereo not given) | inactive
CCCC(S)CCOC(C)=O (stereo not given) | inactive
CC1=C(O)C(=O)C(C)O1 (stereo not given) | inactive
Cc1cnc(C)c(C)n1 | inactive
CC1CCCCCCCCCCCCC(=O)C1 (stereo not given) | inactive
CC1=NC(C)C(C)S1 (stereo not given) | inactive

From the M2OR odorant receptor database
